Screening results as filed in PubChem BioAssay.
rCAG binder: r(CAG) repeat RNA binding; TO-PRO-1 dye displacement fluorescence; inhibition, % at 3 µM; 370,000 compounds, 1.3% hits; AID 651821;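 active means inhibition above the plate cutoff, the mean of all test compounds on that plate plus 3 SD, cut at about 35% in these data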;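 further: 0% = DMSO alone and 100% = 100 µM mitoxantrone as full dye displacement; higher means more dye released from RNA so lower well fluorescence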
Exocytosis inh: blocks lytic granule exocytosis; TALL-104 LAMP-1 surface exposure, flow cytometry; cells stimulated with thapsigargin and PMA; inhibition, % at 10 µM; 360,000 compounds, 0.66% hits;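 active means inhibition above about 55%, limit read from the data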
V-ATPase pHluor: alters yeast V-ATPase proton transport; response, % at 10 µM; AID 504577; 350,000 compounds, 0.37% hits; S. cerevisiae, pHLuorin cytosolic pH fluorescence; in the data active means response mostly above about 7.3%, no sharp cut-off; inactive means mostly below about 5.4%; further: actives read high
B2AR ag: human beta-2 adrenergic receptor agonism by FAP. P07550. Am2.2-beta2AR cells, FAP receptor internalization, flow cytometry. response, % (concentration not given with the values). 340,000 compounds, 0.43% hits. AID 504454;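 active means response above a set limit, near 3 SD of response in nonfluorescent compounds, cut at about 42% in these data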
Target sequence (P07550 whole entry, looked up): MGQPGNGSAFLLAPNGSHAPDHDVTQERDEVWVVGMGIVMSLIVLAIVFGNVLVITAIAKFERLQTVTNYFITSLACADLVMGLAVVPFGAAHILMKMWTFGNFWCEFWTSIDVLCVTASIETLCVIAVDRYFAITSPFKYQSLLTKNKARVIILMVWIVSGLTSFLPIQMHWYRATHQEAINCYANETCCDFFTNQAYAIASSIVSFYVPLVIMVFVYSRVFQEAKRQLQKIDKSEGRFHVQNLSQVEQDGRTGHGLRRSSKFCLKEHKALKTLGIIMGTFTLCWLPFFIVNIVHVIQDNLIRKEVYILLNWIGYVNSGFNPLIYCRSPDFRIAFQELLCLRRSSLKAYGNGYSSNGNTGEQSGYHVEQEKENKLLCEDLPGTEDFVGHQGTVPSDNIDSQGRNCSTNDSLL
MPTP block: permeability transition pore inhibition; inhibition, % at 10 µM; 360,000 compounds, 1.4% hits; isolated mouse mitochondria, Ca2+ swelling absorbance, 30 min; AID 602449;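 active means inhibition of 50% or more, scaled per plate between neutral and stimulator controls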;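 further: 0% = DMSO wells given calcium and 100% = 1 mM EGTA wells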
T cell modulator: modulates CD8 T cell binding to vesicles; response (vesicle binding), % at 7 µM; AID 2052; 330,000 compounds, 0.068% hits; 2C CD8+ T cell-vesicle binding, flow cytometry; hits give low values;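 active means response, share of CD8 T cells binding vesicles, and their 90th percentile fluorescence all below set limits, cut at about 80% in these data, passing the limit was not always enough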;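 further: values below 100% mean blocked vesicle binding to the CD8+ T cells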
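Material: 2C TCR transgenic mouse naive CD8+ T cells, MACS-purified. Also added: QL9-charged Drosophila Ld/ICAM-1/B7-1 vesicles. Timing: binding 1.5 h at 37 °C. Measured by: high-throughput flow cytometry with anti-B7-1 and anti-CD8 staining. Read-out: percent CD8+ FL2 mean versus row control. Controls: Unloaded micro-vesicles (low), QL9 vesicles with 0.7% DMSO (high).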
rCAG binder conf: r(CAG) RNA repeat binding, confirmation; shares compounds with rCAG binder; TO-PRO-1 dye displacement fluorescence; inhibition, % at 3 µM; 4,300 compounds, 70% hits; AID 652065;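 active means inhibition above a per-plate cutoff, the mean inhibition of sample wells plus 3 SD, cut at about 35% in these data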;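 further: loss of TO-PRO-1 fluorescence as compound displaces dye from 1x1 AA loop RNA; 0% = DMSO only wells and 100% = 100 µM mitoxantrone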
dCAG dye counter: disrupts DNA CAG TO-PRO-1 complex, flagging rCAG hits; d(CAG) DNA oligo TO-PRO-1 dye displacement, fluorescence; 4,300 compounds, 94% hits; shares compounds with rCAG binder; inhibition, % at 3 µM;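 active means inhibition above its plate's cutoff, the mean test-well inhibition plus 3 SD, cut at about 4.8% in these data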;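 further: 0% = DNA dye mix with DMSO and 100% = 100 µM mitoxantrone; hits displace the dye from DNA and so lower well fluorescence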
DNA CAG DR: DNA CAG dye complex inhibition, dose response counter-screen; IC50, µM; DNA CAG/GTC duplex TO-PRO-1 dye displacement fluorescence; shares compounds with rCAG binder; 250 compounds, 20% hits; AID 686960; in the data active means IC50 below about 10 µM
The depositor's hits bear a star; i = inactive; · = not tested or not shown. Hits are enriched below; roughly 3.8% of the tested compounds scored in any of these assays.

SMILES	rCAG binder	Exocytosis inh	V-ATPase pHluor	B2AR ag	MPTP block	T cell modulator	rCAG binder conf	dCAG dye counter	others
COc1cc(/C=C(\CC(=O)O)c2nc3ccccc3s2)ccc1OCC(=O)Nc1ccccc1F	59*	-1	0	1	1	·	62*	23*
CC(C)C[C@@H](C(=O)N[C@@H](C(=O)O)c1ccccc1)N1C(=O)N2CCc3c([nH]c4ccccc34)[C@@]2(C)C1=O	43*	-7	0	-3	0	278	43*	12*
CC(C)(C)C(=O)OC12CCCN(C1)/C(=C/c1cccc(Cl)c1)C2 (stereo not drawn)	-2	·	·	·	·	·	·	·
CCN(CC)S(=O)(=O)c1ccc(NC(=O)c2ccc(Sc3nncn3C)c([N+](=O)[O-])c2)cc1	36*	-2	3	3	0	196	13	5.8*
CSc1nsc2nc(=O)c(/C=C3\C(C)=Nc4ccc(C)cc43)c(N)n12	66*	78*	-2	12	3	346	46*	12*
C#CCCN([C@H](C(=O)OC)C(C)C)S(=O)(=O)c1ccccc1Br	-1	·	·	·	·	·	·	·
O=C(c1ccc2c3c(cccc13)CC2)C1CCCN(Cc2cccnc2)C1 (stereo not drawn)	-7	-3	4	-7	2	263	·	·
CCCCNC(=O)c1ccc2nc(-c3ccco3)c(-c3ccco3)nc2c1	62*	0	0	2	0	170	20	5.8*
COc1cccc(/C=C2/C(=O)NN(c3ccc(C)c(C)c3)C2=O)c1	72*	2	-4	6	-1	211	34	9.5*
O=[N+]([O-])c1ccc(/C=N/Nc2ccnc3cc(Cl)ccc23)o1	26	55	4	-20	21	403	·	·
CCCC(C(=O)Nc1ccc(S(=O)(=O)Nc2nccs2)cc1)c1ccccc1 (stereo not drawn)	49*	-3	8	5	-2	·	36*	9.7*
O=Cc1ccc(-c2nc3ccccc3s2)o1	5	-3	1	0	10	202	·	·
COc1ccc(C(=O)Nc2ccc(C(=O)O)cc2NC(=O)c2ccc(OC)cc2)cc1	36*	-10	1	10	2	202	20	3
O=C(N/N=C/c1ccco1)c1cccc(N2CCCC2=O)c1	0	-2	2	-10	0	324	·	·
COc1cccc(CNC(=O)c2ccc3c(c2)S(=O)(=O)N=C2CCCCCN23)c1	1	-2	2	5	0	624	·	·
COc1ccc(-c2cc(C(=O)Nc3ccc(S(=O)(=O)Nc4ncccn4)cc3)c3ccccc3n2)cc1	58*	-5	5	19	5	122	56*	22*
CCOc1ccc(-n2c(SC/C=C/c3ccccc3)nnc2-c2cccs2)cc1	6	·	·	·	·	·	·	·
CCOC(=O)Cn1nc(C)c(NC(=O)c2cccc([N+](=O)[O-])c2)c1C	-2	2	3	-7	2	842	·	·
COc1cccc([C@@H]2CC=C(C(=O)O)[C@H](c3ccc(Cl)cc3)N2S(=O)(=O)c2ccc(C)cc2)c1	64*	-5	-2	0	1	727	62*	23*
C=CCN1[C@@H](CC(C)C)COc2cc(N3CCSCC3)ccc2S1(=O)=O	4	·	·	·	·	·	·	·
O=C(O)COc1ccccc1/C=C1\C(=O)Nc2ccc(Br)cc21	43*	0	-2	3	-1	464	26	5.7*
CC(=O)c1ccc(OCc2c(-c3ccccc3)nnn2CC(=O)NS(=O)(=O)c2ccccc2C)cc1	52*	9	·	·	0	·	49*	14*
O=C(O)C1=CC[C@@H](c2ccc(Cl)cc2)N(S(=O)(=O)c2ccc(Cl)cc2)[C@H]1c1ccccc1	65*	-3	1	11	3	663	69*	30*
Oc1ccc(C[C@@H]2CNCCN2CC2CCCCC2)cc1	11	-1	5	7	3	613	·	·
N#Cc1c(Cl)nsc1NN	92*	2	-1	10	1	230	22	4.8*
SMILES	rCAG binder	Exocytosis inh	V-ATPase pHluor	B2AR ag	MPTP block	T cell modulator	rCAG binder conf	dCAG dye counter	others
CC(=O)N[C@@H](Cc1c[nH]c2ccccc12)C(=O)OCC(=O)Nc1ccc2c(c1)OCO2	3	-2	-2	6	-2	·	·	·
CCCCNC(=O)C[C@H]1C[C@@]2(C(=O)OC)C(=C[C@H](C(C)C)O[C@@H]2C2CC2)N(Cc2ccc(Cl)cc2Cl)C1=O	1	·	·	·	·	·	·	·
O=S1(=O)c2ccc(N3CCCC3)cc2Oc2ccccc2CN1Cc1cn(Cc2ccc(C(F)(F)F)cc2)nn1	12	·	·	·	·	·	·	·
O=C1CCc2cc(S(=O)(=O)N3CCN(c4ccccc4Cl)CC3)ccc2N1	3	·	·	·	·	·	·	·
CC1(C(=O)NS(=O)(=O)c2ccc(Cl)cc2)CCN1C(=O)c1ccccc1CCc1ccccc1 (stereo not drawn)	45*	-4	·	·	3	·	58*	20*
COc1ccccc1-c1cc(-c2ccccc2)nc(SCC(=O)O)c1C#N	47*	-7	3	9	-1	297	37*	9.6*
Nc1[nH]c(C(=O)c2ccccc2)c(-c2ccc3ccccc3c2)c1C(=O)NCc1ccc(F)cc1	10	·	·	·	·	·	·	·
Cc1cc(Cl)ccc1NC(=O)CCC(=O)N/N=C/c1cc([N+](=O)[O-])ccc1O	3	0	1	23	17	148	·	·
C[C@H]1CN(S(=O)(=O)C(C)(C)C)[C@@H](CCO)/C1=C\CCO	3	·	·	·	·	·	·	·
COc1cc(NC(=O)C2CCCN(S(=O)(=O)c3cccc4cccnc34)C2)cc(OC)c1 (stereo not drawn)	5	·	·	·	·	·	·	·
N#CCCN(C(=O)COC(=O)c1cccc(S(=O)(=O)Nc2ccc([N+](=O)[O-])cc2)c1)c1ccccc1	77*	0	-2	7	9	171	77*	35*
O=C(NN=Cc1ccc(O)cc1O)c1ccccc1NS(=O)(=O)c1cccs1	43*	-1	0	3	5	461	41*	14*
COc1cccc(/C=C2/C(=O)NN(c3ccc(F)cc3)C2=O)c1	10	-3	-3	8	1	175	·	·
Cc1ccc(-c2csc(NC(=O)c3ccc(F)cc3)c2C(=O)O)cc1	63*	35	1	8	0	99	39*	8.8*
O=C1c2ccccc2C(=O)c2c(O)c(O)cc(O)c21	42*	2	1	11	16	289	60*	32*
COC(=O)C[C@H]1CC[C@H]2[C@H](COc3ccc(NS(=O)(=O)c4cccc(OC)c4)cc3C(=O)N2C)O1	3	·	·	·	·	·	·	·
O=C(CC(C(=O)O)c1ccc(Cl)cc1Cl)c1ccc(Cl)cc1 (stereo not drawn)	41*	-6	1	-11	-1	326	21	4
